Laboratory results: ChEMBL document CHEMBL3872284, “Hydrazone Linker as a Useful Tool for Preparing Chimeric Peptide/Nonpeptide Bifunctional Compounds” (ACS Med Chem Lett, 2017)
The source made the active and inactive calls. No cut-off for these calls is given here.

Key:
Rattus norvegicus [1] = experiment: Analgesic activity in Wistar rat assessed as increase in thermal stimulus-induced tail-flick latency at 12 nmol/kg administered intrathecally measured up to 60 mins; format: functional
How it was run: (§1)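 Intrathecal injection followed by tail-flick testing at 5 to 120 min post-injection. Responses expressed as % maximal possible effect (%MPE). Doses given in nmol/kg. n=6–8 animals per group, with a morphine group and statistics versus morphine.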

Mus musculus [2] = experiment: Analgesic activity in C57BL6 mouse assessed as increase in thermal stimulus-induced paw withdrawal latency at 48 umol/kg, iv measured after 30 mins by plantar test; format: functional, organism-based
How it was run: (§2)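 Heat-induced paw withdrawal (plantar test) after intravenous dosing. Readings taken over a time course to 120 min post-injection and expressed as % maximal possible effect (%MPE). n=6–8 animals per group, with morphine-treated animals as comparator and significance testing versus morphine.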

[3] = molecular target: T1, Delta-type opioid receptor (Rattus norvegicus, UniProt P33533); experiment: Displacement of [3H]DELT2 from DOR in Sprague-Dawley rat brain homogenate measured after 180 mins by scintillation counting analysis; format: tissue-based
T1 sequence (P33533 whole entry): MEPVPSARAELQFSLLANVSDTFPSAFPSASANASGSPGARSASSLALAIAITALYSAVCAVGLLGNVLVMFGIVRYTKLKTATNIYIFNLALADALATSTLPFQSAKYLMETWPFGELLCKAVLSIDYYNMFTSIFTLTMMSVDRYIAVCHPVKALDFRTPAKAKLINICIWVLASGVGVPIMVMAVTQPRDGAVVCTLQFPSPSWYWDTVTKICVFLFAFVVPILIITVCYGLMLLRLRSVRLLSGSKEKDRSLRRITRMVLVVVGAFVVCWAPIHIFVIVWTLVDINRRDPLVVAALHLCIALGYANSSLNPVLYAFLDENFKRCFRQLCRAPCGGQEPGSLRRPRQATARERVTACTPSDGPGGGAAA

Mu-type opioid receptor [4] = molecular target: T2, Mu-type opioid receptor (Rattus norvegicus, UniProt P33535); experiment: Displacement of [3H]DAMGO from MOR in Sprague-Dawley rat brain homogenate measured after 180 mins by scintillation counting analysis; format: tissue-based
T2 sequence (P33535 whole entry): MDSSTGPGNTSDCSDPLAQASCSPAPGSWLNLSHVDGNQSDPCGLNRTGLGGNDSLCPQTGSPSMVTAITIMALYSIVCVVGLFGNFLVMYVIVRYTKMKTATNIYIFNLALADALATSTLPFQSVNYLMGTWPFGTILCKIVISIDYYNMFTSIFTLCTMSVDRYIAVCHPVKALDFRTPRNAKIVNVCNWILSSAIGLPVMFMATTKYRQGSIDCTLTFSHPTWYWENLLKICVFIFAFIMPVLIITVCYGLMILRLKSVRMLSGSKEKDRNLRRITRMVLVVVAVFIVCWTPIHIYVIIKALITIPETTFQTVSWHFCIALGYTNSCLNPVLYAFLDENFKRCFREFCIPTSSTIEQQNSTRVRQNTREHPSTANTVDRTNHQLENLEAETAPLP

Substance-P receptor = Substance-P receptor (Rattus norvegicus, UniProt P14600); experiment: Displacement of [Leu-3,4,5-3H(N)]-Substance P from NK1 receptor in rat brain homogenate measured after 60 mins by microbeta scintillation counting analysis; format: tissue-based
Substance-P receptor, sequence (P14600 whole entry): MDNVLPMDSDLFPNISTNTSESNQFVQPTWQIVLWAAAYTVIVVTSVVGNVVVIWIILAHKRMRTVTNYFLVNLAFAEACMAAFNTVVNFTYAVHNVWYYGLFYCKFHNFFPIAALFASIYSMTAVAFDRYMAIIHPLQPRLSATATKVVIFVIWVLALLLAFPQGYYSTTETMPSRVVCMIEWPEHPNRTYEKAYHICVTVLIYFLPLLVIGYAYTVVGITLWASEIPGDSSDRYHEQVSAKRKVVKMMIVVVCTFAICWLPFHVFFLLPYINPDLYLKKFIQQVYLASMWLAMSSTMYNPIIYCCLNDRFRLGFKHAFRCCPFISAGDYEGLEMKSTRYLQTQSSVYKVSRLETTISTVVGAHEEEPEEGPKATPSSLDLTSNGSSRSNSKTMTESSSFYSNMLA

Mus musculus [5] = experiment: Analgesic activity in C57BL6 mouse assessed as effect on thermal stimulus-induced tail-flick latency at 20 to 80 umol/kg, iv measured after 5 mins; format: functional
How it was run: (§3)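 Tail-flick test after intravenous injection. Latencies recorded at time points from 5 to 120 min post-dose and converted to % maximal possible effect (%MPE). Groups of n=6–8 animals, compared against a morphine-treated group.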

Mus musculus [6] = experiment: Analgesic activity in C57BL6 mouse assessed as effect on thermal stimulus-induced tail-flick latency at 80 umol/kg, iv measured after 60 mins relative to control; format: functional; how it was run: as §3
Mus musculus [7] = experiment: Analgesic activity in C57BL6 mouse assessed as effect on thermal stimulus-induced tail-flick latency at 80 umol/kg, iv measured after 120 mins relative to control; format: functional; how it was run: as §3
Mus musculus [8] = experiment: Analgesic activity in C57BL6 mouse assessed as effect on thermal stimulus-induced paw withdrawal latency at 80 umol/kg, iv measured after 30 mins by plantar test relative to control; format: functional; how it was run: as §2
[9] = molecular target: T1, Delta-type opioid receptor; experiment: Displacement of [3H]DELT2 from DOR in rat brain homogenate measured after 60 mins by microbeta scintillation counting analysis; format: tissue-based
Mu-type opioid receptor [10] = molecular target: T2, Mu-type opioid receptor; experiment: Displacement of [3H]DAMGO from MOR in rat brain homogenate measured after 60 mins by microbeta scintillation counting analysis; format: tissue-based
Rattus norvegicus [11] = experiment: Analgesic activity in Wistar rat assessed as effect on thermal stimulus-induced tail-flick latency at 2 nmol/kg administered intrathecally measured after 15 mins relative to control; format: functional; how it was run: as §1
Mus musculus [12] = experiment: Analgesic activity in C57BL6 mouse assessed as effect on thermal stimulus-induced tail-flick latency at 80 umol/kg, iv measured up to 30 mins relative to control; format: functional; how it was run: as §3

In the case of `CN1CC[C@]23c4c5ccc(O)c4O[C@H]2[C@@H](O)C=C[C@H]3[C@H]1C5`, the Activity (Rattus norvegicus [1]) is reported as “Active” and the Activity (Mus musculus [2]) is reported as “Active”.

With `C[C@@H](NC(=O)[C@@H](N)Cc1ccc(O)cc1)C(=O)NCC(=O)N[C@@H](Cc1ccccc1)C(=O)NN` the IC50 [3] was 230 nM and the IC50 (Mu-type opioid receptor [4]) was 4.7 nM.

`C[C@@H](NC(=O)[C@@H](N)Cc1ccc(O)cc1)C(=O)NCC(=O)N[C@@H](Cc1ccccc1)C(=O)N/N=C/c1cc(C(F)(F)F)cc(C(F)(F)F)c1.O=C(O)C(F)(F)F` showed an IC50 (Substance-P receptor) of 4.24 nM, an MPE (Mus musculus [5]) of 84.81% and an MPE (Mus musculus [6]) of 69.84%. It also gave an MPE (Mus musculus [7]) of 16.84%, an MPE (Mus musculus [8]) of 75.41% and an IC50 [9] of 74.2 nM. For the same molecule, the IC50 (Mu-type opioid receptor [10]) was 12.7 nM, the MPE (Rattus norvegicus [11]) was 80.31% and the MPE (Mus musculus [12]) was 94.26%.

`C[C@@H](NC(=O)[C@@H](N)Cc1ccc(O)cc1)C(=O)NCC(=O)N[C@@H](Cc1ccccc1)C(=O)NNC(=O)[C@@H](N)Cc1ccccc1` showed an IC50 [3] of 15 nM and an IC50 (Mu-type opioid receptor [4]) of 0.74 nM.
